Where two headings read alike, the source gives them in different places.
Key:
αIIbβ3 headpiece [1] = target: T1, αIIbβ3 headpiece (Homo sapiens, UniProt P05106+P08514); assay: Size-exclusion chromatography; format: biochemical; conditions: 10 μM drug; for effect on αIIbβ3 headpiece conformation in gel filtration: Mg2+ and Mn2+ buffers
In short: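 Superdex 200 column equilibrated with 10 µM test compound in HEPES-buffered saline containing either 1 mM Mg2+/1 mM Ca2+ or 2 mM Mn2+/0.2 mM Ca2+. αIIbβ3 headpiece (30 µg) pre-incubated 30 min at RT with 60 µM compound in matching buffer, then chromatographed. Hydrodynamic radius taken from elution. Two runs, or one, per compound; controls ≥3.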

αIIbβ3 on platelets = conditions: cited from earlier work; for LIBS epitopes on platelets in platelet-rich plasma: ref Baba et al., Murphy et al.
αIIbβ3 headpiece [2] = target: T1, αIIbβ3 headpiece; conditions: for conformational state of headpiece molecules in the crystal lattice: state 1 closed, state 8 open
In short: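 Closed αIIbβ3 headpiece–10E5 Fab crystals stabilised in 15% PEG 8000, 0.2 M ammonium sulfate, 0.1 M Tris-HCl pH 8.9, with glycerol raised in 5% steps to 15%. Compound (0.1-1 mM) added in the final 20% glycerol cryo step, with 1 mM MgCl2/1 mM CaCl2 or 2 mM MnCl2/0.2 mM CaCl2. Soaked 4 h, plunge-frozen in liquid N2. Synchrotron diffraction data collected, then structure refinement.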

αIIbβ3_N305T = αIIbβ3_N305T (Homo sapiens, UniProt P05106+P08514, N331T); assay: MBC319.4 Fab LIBS epitope exposure on αIIbβ3_N305T transfectants; format: cell-based; conditions: αIIbβ3 N305T transfectants, inhibitors at 100x Kd
In short: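 αIIbβ3_N305T transfectants of α5/αV-knockout Expi293F cells, harvested 48 h post-transfection and EDTA-washed. Incubated with 20 nM Alexa647-labelled MBC319.4 Fab and test compound in L-15 with 0.1% BSA, equilibrated 2 h at 22°C. Fab binding read by flow cytometry without washing, as MFI.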

[3] = target: αIIbβ3 on washed human platelets (Homo sapiens, UniProt P05106+P08514); assay: Platelets LIBS exposure assay; format: cell-based
In short: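 Blood from drug-free healthy donors was taken into acid-citrate-dextrose. PRP was spun (140xg, 12 min), given PGE1 at 50 ng/ml, pelleted, washed in citrate-dextrose buffer pH 6.5 and resuspended in Tyrode's pH 7.4 with 1% BSA and 1 mM Ca²⁺/Mg²⁺. […] Read-out was unwashed flow cytometry MFI, over three days with two donors.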

[4] = test system: clot retraction in human PRP; assay: Clot retraction in platelet-rich plasma; format: cell-based; conditions: thrombin
In short: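 Citrated human PRP pre-incubated 20 min at RT with test compound or buffer (in Tyrode's buffer + 1% BSA) at several concentrations. Glass-tube clot retraction started with thrombin (7.5 U/ml stock) at 37°C and imaged every 15 min. Retraction = 1 − (clot area/whole reaction area). IC50 at 30 and 90 min from a three-parameter inhibitor-response fit. Three runs, PRP from three donors.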

αIIbβ3 WT = αIIbβ3 WT (Homo sapiens, UniProt P05106+P08514); assay: MBC319.4 Fab LIBS epitope exposure on αIIbβ3 WT transfectants; format: cell-based; conditions: inhibitors at 100x Kd
In short: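 Cells transiently transfected with αIIbβ3 received valproic acid (3 mM final) and glucose (0.4%) at 24 h, and were washed at 48 h in EDTA-containing then plain L-15/0.1% BSA. Cells were incubated with 20 nM Alexa647-MBC319.4 Fab plus inhibitor (Kd from FITC-echistatin competition on WT transfectants) in L15/0.1% BSA, 22°C for 2 h. Read-out was unwashed flow cytometry.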

[5] = after activation with thrombin 0.5 U/ml

| Compound | effect on αIIbβ3 headpiece opening in gel filtration (αIIbβ3 headpiece [1]; 1 mM Mg2+/1 mM Ca2+) | effect on αIIbβ3 headpiece opening in gel filtration (αIIbβ3 headpiece [1]; 2 mM Mn2+/0.2 mM Ca2+) | effect on structure of closed αIIbβ3 headpiece in crystals (αIIbβ3 headpiece [2]; soaked in Mg2+) | effect on structure of closed αIIbβ3 headpiece in crystals (αIIbβ3 headpiece [2]; soaked in Mn2+) | LIBS epitope exposure (integrin extension) on washed platelets [3, 5] | inhibition of clot retraction [4] | LIBS epitope exposure (integrin extension) on washed platelets ([3]; absence of thrombin) | further results |
| --- | --- | --- | --- | --- | --- | --- | --- | --- |
| CN1CCN(C(=N)c2ccc(C3=NOC(CN4CCN(CC(=O)O)CC4)C3)cc2)CC1 (stereo not shown) [BMS4, 2-(4-((3-(4-(imino(4-methylpiperazin-1-yl)methyl)phenyl)-4,5-dihydroisoxazol-5-yl)methyl)piperazin-1-yl)acetic acid] | neither UR-2922 nor BMS4 increased the hydrodynamic radius | shifted the headpiece to a smaller hydrodynamic radius than the control | no structural perturbation | no structural perturbation | decreased |  |  | LIBS on platelets (αIIbβ3 on platelets; Mg2+ ref Breth et al., 2005): not to induce LIBS; LIBS (MBC319.4) epitope exposure (αIIbβ3_N305T): significantly suppressed LIBS induction |
| N=C(N)c1ccc(C2=NOC(CN3CCN(CC(=O)O)CC3)C2)cc1 (stereo not shown) [BMS4–1, 3-(4-((3-(4-carbamimidoylphenyl)-4,5-dihydroisoxazol-5-yl)methyl)piperazin-1-yl)acetic acid] |  |  |  | remained in the closed state | decreased | effective |  | effect on αIIbβ3 headpiece conformation in gel filtration (αIIbβ3 headpiece [1]): closure stabilizing; LIBS (MBC319.4) epitope exposure (αIIbβ3_N305T): significantly suppressed LIBS induction |
| N=C(N)c1ccc(C2=NOC(CN3CCC(CC(=O)O)CC3)C2)cc1 (stereo not shown) [BMS4–2, 2-(1-((3-(4-carbamimidoylphenyl)-4,5-dihydroisoxazol-5-yl)methyl)piperidin-4-yl)acetic acid] |  | stabilized headpiece opening |  |  | showing significant induction except for BMS4–2 (p=0.06) | effective |  | Ser-123 sidechain oxygen - MIDAS Mn2+ ion distance (αIIbβ3 headpiece [2]; soaked in Mn2+): 3.7±0.1 Å; conformational state of headpiece molecules in the crystal lattice (αIIbβ3 headpiece [2]; soaked in Mn2+): state 2 |
| O=C(O)CN1CCN(CC2CC(C3CCNCC3)=NO2)CC1 (stereo not shown) [BMS4–3, 2-(4-((3-(piperidin-4-yl)-4,5-dihydroisoxazol-5-yl)methyl)piperazin-1-yl)acetic acid] |  |  |  | remained in the closed state |  |  |  | effect on αIIbβ3 headpiece conformation in gel filtration (αIIbβ3 headpiece [1]): closure stabilizing |
| Cl.Cl.Cl.N=C(N)c1ccc(N2CCN(C3CCN(CC(=O)O)CC3)CC2)cc1 [GR144053] |  |  |  |  | decreased |  |  | effect on αIIbβ3 headpiece conformation in gel filtration (αIIbβ3 headpiece [1]): closing; conformational state of headpiece molecules in the crystal lattice (αIIbβ3 headpiece [2]; soaked in Mn2+): state 1; LIBS (MBC319.4) epitope exposure (αIIbβ3_N305T): significantly suppressed LIBS induction |
| N=C(N)c1ccc(C(=O)N[C@@H](Cc2ccc([N+](=O)[O-])cc2)C(=O)N2CCc3nn(CC(=O)O)cc3C2)cc1 [UR-2922] | neither UR-2922 nor BMS4 increased the hydrodynamic radius | shifted the headpiece to a smaller hydrodynamic radius than the control | no structural perturbation | no structural perturbation | decreased | effective |  | LIBS epitopes on platelets (αIIbβ3 on platelets; Mg2+ ref Baba et al., 2001): not to induce LIBS epitopes; LIBS (MBC319.4) epitope exposure (αIIbβ3_N305T): significantly suppressed LIBS induction |
| N=C(N)c1ccc(-c2ccc(OC[C@@H]3C[C@@H](CC(=O)O)C(=O)N3)cc2)cc1 [fradafiban, 2-((3S,5S)-5-(((4’-carbamimidoyl-[1,1’-biphenyl]-4-yl)oxy)methyl)-2-oxopyrrolidin-3-yl)acetic acid] | did not cause headpiece opening | induced headpiece opening as completely as tirofiban | did not cause any conformational change | induced a 2 Å movement in the β1-α1 loop at the Cα atom of Ser-123 toward ligand |  |  | modestly but significantly induced integrin extension |  |
| N=C(N)c1ccc(N2C[C@H](CN3CCN(CCC(=O)O)CC3)OC2=O)cc1 [gantofiban analog, (S)-3-(4-((3-(4-carbamimidoylphenyl)-2-oxooxazolidin-5-yl)methyl)piperazin-1-yl)propanoic acid] |  |  |  | induced movement of the β1-α1 loop and Ser-123 sidechain oxygen into the position of water 1 |  |  |  | effect on αIIbβ3 headpiece conformation in gel filtration (αIIbβ3 headpiece [1]): does in both Mg^2+ and Mn^2+ |
| [H]/N=C(/N)c1ccc(C(=O)N[C@@H](Cc2ccc(O)cc2)C(=O)N2CCC(OCC(=O)O)CC2)cc1 [lamifiban] | did not cause headpiece opening | induced headpiece opening as completely as tirofiban | did not cause any conformational change | induced a 2 Å movement in the β1-α1 loop at the Cα atom of Ser-123 toward ligand |  |  | modestly but significantly induced integrin extension | LIBS epitopes on platelets in platelet-rich plasma (αIIbβ3 on platelets; 2001, 1998): not to induce LIBS epitopes; exposure of LIBS epitopes on αIIbβ3 on platelets (αIIbβ3 on platelets; ref Murphy et al., 1998): did not induce exposure of LIBS epitopes |
| CN1Cc2cc(C(=O)N3CCC(C4CCNCC4)CC3)ccc2N[C@@H](CC(=O)O)C1=O [lotrafiban, (S)-2-(7-([4,4’-bipiperidine]-1-carbonyl)-4-methyl-3-oxo-2,3,4,5-tetrahydro-1H-benzo[e][1,4]diazepin-2-yl)acetic acid] | caused the headpiece to elute earlier in gel filtration |  | Ser-123 displaced water 1 to coordinate directly to the MIDAS metal ion |  |  |  | Stronger extension | LIBS (MBC319.4) epitope exposure (αIIbβ3 WT): strongly induced LIBS exposure; hydrodynamic radius of αIIbβ3 headpiece (αIIbβ3 headpiece [1]; 2 mM Mn2+/0.2 mM Ca2+): ~ 5.36 nm |
| CCOC(=O)COC1CCN(C(=O)[C@H](C)NC(=O)c2ccc(C(=N)NO)cc2)CC1 [sibrafiban] | did not cause headpiece opening | induced headpiece opening as completely as tirofiban | did not cause any conformational change | induced a 2 Å movement in the β1-α1 loop at the Cα atom of Ser-123 toward ligand |  | effective | modestly but significantly induced integrin extension | LIBS epitopes on platelets in platelet-rich plasma (αIIbβ3 on platelets; 2001, 1998): not to induce LIBS epitopes |
| (2S)-2-((butoxycarbonyl)amino)-3-(2-(3-(4-carbamimidoylphenyl)-4,5-dihydroisoxazol-5-yl)acetamido)propanoic acid [roxifiban] | caused the headpiece to elute earlier in gel filtration |  |  | Ser-123 displaced water 1 to coordinate directly to the MIDAS metal ion |  | effective | Stronger extension | LIBS (MBC319.4) epitope exposure (αIIbβ3 WT): Weaker but significant induction; hydrodynamic radius of αIIbβ3 headpiece (αIIbβ3 headpiece [1]; 2 mM Mn2+/0.2 mM Ca2+): ~ 5.36 nm |
| eptifibatide |  |  | Ser-123 displaced water 1 to coordinate directly to the MIDAS metal ion |  |  |  | Stronger extension | LIBS (MBC319.4) epitope exposure (αIIbβ3 WT): strongly induced LIBS exposure |
| fibrinogen γ C-terminal dodecapeptide: fibrinogen γ C-terminal dodecapeptide HHLGGAKQAGDV |  |  |  |  |  |  |  | LIBS (MBC319.4) epitope exposure (αIIbβ3 WT): Weaker but significant induction |
